Results from ChEMBL document CHEMBL3352690, “Synthesis and evaluation of arylpiperazines derivatives of 3,5-dioxo-(2H,4H)-1,2,4-triazine as 5-HT1AR ligands” (Bioorg Med Chem Lett, 2014).

Key:
[1] = target: T1, Adrenergic receptor alpha-1 (Homo sapiens, UniProt P35348+P25100+P35368); experiment: Displacement of [3H]-7-methoxyprazosin from alpha1 adrenergic receptor (unknown origin) by competition binding assay
T1 sequence (P35348 whole entry): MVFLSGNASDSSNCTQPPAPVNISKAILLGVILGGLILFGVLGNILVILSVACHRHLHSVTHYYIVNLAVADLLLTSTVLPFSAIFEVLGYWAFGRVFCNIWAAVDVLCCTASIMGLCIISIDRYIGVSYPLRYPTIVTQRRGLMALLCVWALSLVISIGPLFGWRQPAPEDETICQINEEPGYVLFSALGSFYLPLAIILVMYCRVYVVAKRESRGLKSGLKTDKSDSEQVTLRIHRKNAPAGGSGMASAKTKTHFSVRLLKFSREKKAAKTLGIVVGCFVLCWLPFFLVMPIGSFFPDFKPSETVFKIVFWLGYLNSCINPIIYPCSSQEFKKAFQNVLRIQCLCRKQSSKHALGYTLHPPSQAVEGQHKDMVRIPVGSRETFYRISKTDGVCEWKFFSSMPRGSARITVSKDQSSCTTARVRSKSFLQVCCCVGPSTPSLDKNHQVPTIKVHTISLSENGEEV
T1 sequence (P25100 whole entry): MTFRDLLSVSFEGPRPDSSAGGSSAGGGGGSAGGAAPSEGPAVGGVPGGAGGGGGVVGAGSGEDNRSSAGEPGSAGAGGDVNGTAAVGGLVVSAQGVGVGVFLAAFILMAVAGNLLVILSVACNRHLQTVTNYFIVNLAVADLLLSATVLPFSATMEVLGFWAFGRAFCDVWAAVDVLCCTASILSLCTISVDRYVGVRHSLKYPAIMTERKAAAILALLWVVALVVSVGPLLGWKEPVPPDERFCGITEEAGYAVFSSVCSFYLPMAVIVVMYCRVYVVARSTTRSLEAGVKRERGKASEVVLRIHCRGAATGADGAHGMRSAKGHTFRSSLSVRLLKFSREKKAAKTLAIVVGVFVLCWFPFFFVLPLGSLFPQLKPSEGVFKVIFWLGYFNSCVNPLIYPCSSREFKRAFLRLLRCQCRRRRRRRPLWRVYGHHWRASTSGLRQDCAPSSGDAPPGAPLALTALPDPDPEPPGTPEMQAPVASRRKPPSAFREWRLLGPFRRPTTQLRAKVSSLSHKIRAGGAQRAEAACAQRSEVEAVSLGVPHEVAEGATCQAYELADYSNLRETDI
T1 sequence (P35368 whole entry): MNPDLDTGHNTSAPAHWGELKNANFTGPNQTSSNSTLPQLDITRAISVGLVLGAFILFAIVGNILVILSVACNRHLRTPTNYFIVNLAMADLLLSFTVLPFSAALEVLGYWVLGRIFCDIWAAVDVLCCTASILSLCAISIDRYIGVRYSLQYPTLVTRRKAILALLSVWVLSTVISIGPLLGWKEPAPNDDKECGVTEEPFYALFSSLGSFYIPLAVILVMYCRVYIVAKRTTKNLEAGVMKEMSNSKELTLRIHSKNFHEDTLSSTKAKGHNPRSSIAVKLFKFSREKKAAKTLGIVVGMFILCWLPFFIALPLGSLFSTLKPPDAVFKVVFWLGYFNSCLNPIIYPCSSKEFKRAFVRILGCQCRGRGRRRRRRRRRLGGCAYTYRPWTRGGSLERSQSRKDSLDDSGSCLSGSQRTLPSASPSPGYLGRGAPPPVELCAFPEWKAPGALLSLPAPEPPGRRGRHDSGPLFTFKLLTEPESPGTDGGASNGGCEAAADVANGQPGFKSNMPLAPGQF
How it was run: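 Competition binding against [3H]-7-methoxyprazosin, with phentolamine as the reference compound.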

[2] = target: T2, 5-hydroxytryptamine receptor 1A (Homo sapiens, UniProt P08908); experiment: Displacement of [3H]8-OH-DPAT from 5HT1AR (unknown origin) by competition binding assay
T2 sequence (P08908 whole entry): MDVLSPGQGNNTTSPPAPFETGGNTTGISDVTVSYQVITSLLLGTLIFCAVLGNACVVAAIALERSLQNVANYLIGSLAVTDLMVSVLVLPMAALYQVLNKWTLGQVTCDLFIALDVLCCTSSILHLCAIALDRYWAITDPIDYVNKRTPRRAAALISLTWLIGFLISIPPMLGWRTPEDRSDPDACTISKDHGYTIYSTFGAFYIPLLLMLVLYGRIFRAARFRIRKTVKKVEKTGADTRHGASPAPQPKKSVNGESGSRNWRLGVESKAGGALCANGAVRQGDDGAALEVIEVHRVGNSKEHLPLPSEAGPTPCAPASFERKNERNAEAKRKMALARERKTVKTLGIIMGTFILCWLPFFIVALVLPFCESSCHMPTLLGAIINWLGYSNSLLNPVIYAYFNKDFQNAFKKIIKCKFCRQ

[3] = target: T3, 5-hydroxytryptamine receptor 1A (Homo sapiens) (UniProt P08908); experiment: Agonist activity at human 5HT1AR expressed in CHO cells assessed as increase in [35S]GTPgammaS binding by liquid scintillation spectrometry relative to untreated control; assay type: functional, cell-based; details: in the assay text read “relative to 5-HT” for “relative to untreated control”
T3 sequence (whole entry): T2 sequence (P08908 whole entry)
How it was run: (§1)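 CHO-h5-HT1A cell membranes (30 μg) preincubated 5 min at room temperature with set concentrations of ligand in 20 mM HEPES pH 7.4, 3 mM MgCl2, 100 mM NaCl, 3 μM GDP. [35S]GTPγS (0.1 nM) then added, 60 min at room temperature. Stopped by rapid filtration through GF/B filters with three ice-cold 20 mM HEPES pH 7.4 washes. Bound radioactivity counted by liquid scintillation.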

[4] = target: T2, 5-hydroxytryptamine receptor 1A; experiment: (§2) Agonist activity at human 5HT1AR expressed in CHO cells assessed as increase in [35S]GTPgammaS binding by liquid scintillation spectrometry; assay type: functional, cell-based; how it was run: as §1
[5] = target: T3, 5-hydroxytryptamine receptor 1A (Homo sapiens); experiment: as §2; assay type: functional, cell-based; how it was run: as §1
[6] = species: Homo sapiens; experiment: Selectivity index, ratio of Ki for alpha1 adrenergic receptor (unknown origin) to Ki for 5HT1AR (unknown origin)

SMILES	Ki [1] [nM]	Ki [2] [nM]	Emax [3] [%]	EC50 [4] [nM]	Activity [5]	Ratio Ki [6]
COc1ccccc1N1CCN(CCCn2ncc(=O)n(C)c2=O)CC1	> 10000	180	–	–	–	–
Cn1c(=O)cnn(CCCCN2CCN(c3cccc(F)n3)CC2)c1=O	> 10000	0.2	95	0.2	Dose-dependent effect	–
Cn1c(=O)cnn(CCCCN2CCN(c3ncccn3)CC2)c1=O [EPTAPIRONE]	> 10000	175	–	–	–	–
COc1ccc2cccc(N3CCN(CCCCCn4ncc(=O)n(C)c4=O)CC3)c2c1	> 10000	240	–	–	–	–
CN(C)c1ccccc1N1CCN(CCCCn2ncc(=O)n(C)c2=O)CC1	350	180	–	–	–	–
COc1ccccc1N1CCN(CCCCCn2ncc(=O)n(C)c2=O)CC1	> 10000	150	–	–	–	–
Cn1c(=O)cnn(CCCCN2CCN(c3c(F)cccc3C#N)CC2)c1=O	> 10000	4.8	–	–	–	–
CSc1ccccc1N1CCN(CCCCn2ncc(=O)n(C)c2=O)CC1	1.8	0.46	–	–	–	–
COc1ccccc1N1CCN(CCn2ncc(=O)n(C)c2=O)CC1	> 10000	240	–	–	–	–
Cn1c(=O)cnn(CCCCN2CCN(c3ccccc3S)CC2)c1=O	> 10000	8	–	–	–	–
Cn1c(=O)cnn(CCCCN2CCN(c3cccc(O)c3)CC2)c1=O	> 10000	2.8	–	–	–	–
COc1ccccc1N1CCN(CCCCn2ncc(=O)n(C)c2=O)CC1	6.75	–	–	–	Dose-dependent effect	45
Cn1c(=O)cnn(CCCCN2CCN(c3ccccc3O)CC2)c1=O	> 10000	1.7	–	–	–	> 10000
Cn1c(=O)cnn(CCCCN2CCN(c3ccccc3)CC2)c1=O	64	2.5	93	0.3	Dose-dependent effect	25
Cn1c(=O)cnn(CCCCN2CCN(c3ccccc3OCCCF)CC2)c1=O	280	0.8	–	–	–	42
Cn1c(=O)cnn(CCCCN2CCN(c3cccc4ccc(O)cc34)CC2)c1=O	24.5	0.44	–	–	–	–
Cn1c(=O)cnn(CCCN2CCN(c3ccccc3)CC2)c1=O	> 10000	350	–	–	–	–

SMILES	Ki [1] [nM]	Ki [2] [nM]	Emax [3] [%]	EC50 [4] [nM]	Activity [5]	Ratio Ki [6]
Cn1c(=O)cnn(CCCCN2CCN(c3ccccc3C#N)CC2)c1=O	7.3	0.835	–	–	–	–
Cn1c(=O)cnn(CCCCN2CCN(c3cccc(Br)n3)CC2)c1=O	> 10000	1.4	–	–	–	–
Cn1c(=O)cnn(CCCCN2CCN(c3ncccc3F)CC2)c1=O	> 10000	1.2	80	0.8	Dose-dependent effect	–
COc1ccc(N2CCN(CCCCn3ncc(=O)n(C)c3=O)CC2)c(OC)c1	> 10000	190	–	–	–	–
COc1ccc2cccc(N3CCN(CCCn4ncc(=O)n(C)c4=O)CC3)c2c1	> 10000	175	–	–	–	–
Cn1c(=O)cnn(CCCCN2CCN(c3c(Br)cccc3C#N)CC2)c1=O	450	28	–	–	–	–
Cn1c(=O)cnn(CCCCN2CCN(c3ccc(I)cc3)CC2)c1=O	103	58.8	–	–	–	–
COc1ccc(N2CCN(CCCCn3ncc(=O)n(C)c3=O)CC2)c(C#N)c1	380	215	–	–	–	–
CCOc1ccccc1N1CCN(CCCCn2ncc(=O)n(C)c2=O)CC1	1.8	0.66	–	–	–	–
COc1ccc(N2CCN(CCCCn3ncc(=O)n(C)c3=O)CC2)cc1	> 10000	414	–	–	–	–
Cn1c(=O)cnn(CCCCN2CCN(c3ccccc3F)CC2)c1=O	9.73	1.89	–	–	–	–
Cn1c(=O)cnn(CCCCN2CCN(c3ccccn3)CC2)c1=O	262	1.1	85	0.08	Dose-dependent effect	–
Cn1c(=O)cnn(CCCCN2CCN(c3ccc(F)cn3)CC2)c1=O	> 10000	68	–	–	–	–
CCOc1ccc2cccc(N3CCN(CCCCn4ncc(=O)n(C)c4=O)CC3)c2c1	48	2.1	–	–	–	–
Cn1c(=O)cnn(CCCN2CCN(c3ccccc3F)CC2)c1=O	> 10000	250	–	–	–	–
CNc1ccccc1N1CCN(CCCCn2ncc(=O)n(C)c2=O)CC1	450	220	–	–	–	–
